As usually defined, the Emax is the maximal effect, on the per cent scale that the assay sets. What is called ED50 is the dose at which the effect has come halfway, by size or by number of responders. For orientation: half-life means how long it takes for the measured level to halve. The EC50 is the concentration giving half of the maximal effect.

For data set [1], the target named is Sphingosine 1-phosphate receptor 1 (Homo sapiens, UniProt P21453). In words: Agonist activity at human S1P1 receptor expressed in CHO cell membranes after 45 mins by [35S]GTPgammaS binding assay. Format: functional. An outline of the steps:
(§1)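 Membranes from S1P1/CHO or EDG3-Ga15-bla HEK293T cells (final protein 3 µg/well) incubated with compound (11-point, 3-fold dilution) and [35S]GTP 0.2 nM final in 20 mM HEPES pH 7.5, 10 mM MgCl2, 150 mM NaCl, 1 mM EGTA, 1 mM DTT, 10 µM GDP, 0.1% fatty acid free BSA, 10 µg/ml saponin, 45 min at room temperature. Filter capture, scintillation counting; EC50 taken at 50% of each compound's Ymax.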

Data set [2] relates to Cardiac muscle cell. In words: Toxicity in human inducible pluripotent stem cell derived cardiomyocytes assessed as reduction in beating rate at 10 nM after 20 mins by multi-electrode array electrophysiology study. Format: cell-based. More on the design: scale not given: the % may be the effect or the level left. The conditions noted are these: 0.01 µM. The method in brief:
(§2)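 hiPSC cardiomyocytes were grown 7 days at 7% CO2 on gelatin, then co-cultured with 10% cardiac fibroblasts for 7 days on laminin-coated 9-well MEA plates until they formed a beating monolayer. After 20-60 min equilibration at 37 °C, compound was added in maintenance medium (DMSO or NaOH vehicle below 0.1% or 30 µM). Field potentials were recorded at 10 kHz from 28 electrodes/well for at least 2 h. Reported as mean change in beating rate versus control, mean ± SD of ≥3 experiments.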

In data set [3] the test system is Cardiac muscle cell. In words: Toxicity in human inducible pluripotent stem cell derived cardiomyocytes assessed as reduction in beating rate at 1 nM after 20 mins by multi-electrode array electrophysiology study. Format: cell-based. More on the design: scale not given: the % may be the effect or the level left. The conditions noted are these: 0.001 µM. The method in brief:
as §2

A short description of data set [4]: Prodrug conversion in Lewis rat blood assessed as formation phosphate metabolite at 2 mg/kg, po after 24 hrs. Format: ADME, organism-based. The note with it: in vivo.
Data set [5] concerns Rattus norvegicus. In words: Immunosuppressive activity in Lewis rat assessed as reduction in blood lymphocytes count at 2 mg/kg, po after 24 hrs relative to control. More on the design: scale not given: the % may be the effect or the level left. Format: functional. The method in brief:
(§3)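 Oral dosing in Lewis rats, with PEG300 as vehicle, given as solution or suspension adjusted for free test article if salt forms are used. Blood sampled at several time points. Lymphocytes counted on a hematology analyzer. Result is the reduction in circulating lymphocyte percentage versus the vehicle group at each time, averaged per group (n = 2).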

The test system of data set [6] is Rattus norvegicus. In words: Immunosuppressive activity in Lewis rat assessed as reduction in blood lymphocytes count at 2 mg/kg, po after 48 hrs relative to control. It is filed as functional. More on the design: scale not given: the % may be the effect or the level left. The method in brief:
as §3

A short description of data set [7]: Prodrug conversion in Lewis rat blood assessed as parent compound levels at 2 mg/kg, po after 48 hrs. Format: ADME, organism-based. The note with it: in vivo, read-out: Drug metabolism.
Data set [8] relates to Rattus norvegicus. In words: Immunosuppressive activity in po dosed Lewis rat assessed as reduction in blood lymphocytes after 24 hrs. It is filed as functional. An outline of the steps:
as §3

The nature of data set [9]: Prodrug conversion in Lewis rat blood assessed as formation phosphate metabolite at 2 mg/kg, po after 48 hrs. It is filed as ADME, organism-based. The note with it: in vivo.
Data set [10] can be described thus: Prodrug conversion in Lewis rat blood assessed as formation phosphate metabolite at 2 mg/kg, po after 4 hrs. Format: ADME, organism-based. The note with it: in vivo.
Data set [11] is described as follows: Prodrug conversion in Lewis rat blood assessed as parent compound levels at 2 mg/kg, po after 4 hrs. It is filed as ADME, organism-based. The note with it: in vivo, read-out: Drug metabolism.
For data set [12], the system named is Rattus norvegicus. In words: Immunosuppressive activity in Lewis rat assessed as reduction in blood lymphocytes count at 2 mg/kg, po after 4 hrs relative to control. Format: functional. Details: scale not given: the % may be the effect or the level left. The method in brief: as §3
Data set [13] in a line: Prodrug conversion in Lewis rat blood assessed as parent compound levels at 2 mg/kg, po after 24 hrs. It is filed as ADME, organism-based. The conditions noted are these: in vivo, read-out: Drug metabolism.
Data set [14] can be described thus: Half life in Lewis rat at 2 mg/kg, po after 72 hrs. The note with it: in vivo. It is filed as ADME, organism-based.
For data set [15], the species on record is Mus musculus. In words: Pulmonary toxicity in mouse assessed as increase in BAL protein levels at 20 times ED50 relative to control. It is filed as organism-based. The conditions noted are these: in vivo.
Data set [16] is filed under the species Mus musculus. In words: Pulmonary toxicity in mouse assessed as increase in BAL protein levels at ED50. The note with it: in vivo. It is filed as organism-based.
For data set [17], the target named is Sphingosine 1-phosphate receptor 3 (Homo sapiens, UniProt Q99500). In words: Agonist activity at human EDG3-Ga15-bla expressed in HEK293T cells after 45 mins by [35S]GTPgammaS binding assay. It is filed as functional, cell-based. An outline of the steps:
as §1
Background: Binding of GTPγS marks nucleotide exchange on a G protein.

Data set [18] is filed under the species Mus musculus. In words: Pulmonary toxicity in mouse assessed as increase in BAL protein levels at 15 times ED50. The note with it: in vivo. Format: organism-based.
The species named for data set [19] is Mus musculus. In words: Pulmonary toxicity in mouse assessed as increase in BAL protein levels at 5 times ED50. It is filed as organism-based. The conditions noted are these: in vivo.
The species named for data set [20] is Mus musculus. In words: Pulmonary toxicity in mouse assessed as increase in BAL protein levels at 30 times ED50. Format: organism-based. The note with it: in vivo.
For data set [21], the species on record is Mus musculus. In words: Pulmonary toxicity in mouse assessed as increase in BAL protein levels up to 10 times ED50. It is filed as organism-based. The conditions noted are these: in vivo.
The species named for data set [22] is Mus musculus. In words: Pulmonary toxicity in mouse assessed as increase in BAL protein levels at 60 times ED50. Format: organism-based. The note with it: in vivo.
Data set [23] is described as follows: Half life in rat. It is filed as ADME, organism-based. The conditions noted are these: in vivo.

Sequence of Sphingosine 1-phosphate receptor 1 (P21453 whole entry): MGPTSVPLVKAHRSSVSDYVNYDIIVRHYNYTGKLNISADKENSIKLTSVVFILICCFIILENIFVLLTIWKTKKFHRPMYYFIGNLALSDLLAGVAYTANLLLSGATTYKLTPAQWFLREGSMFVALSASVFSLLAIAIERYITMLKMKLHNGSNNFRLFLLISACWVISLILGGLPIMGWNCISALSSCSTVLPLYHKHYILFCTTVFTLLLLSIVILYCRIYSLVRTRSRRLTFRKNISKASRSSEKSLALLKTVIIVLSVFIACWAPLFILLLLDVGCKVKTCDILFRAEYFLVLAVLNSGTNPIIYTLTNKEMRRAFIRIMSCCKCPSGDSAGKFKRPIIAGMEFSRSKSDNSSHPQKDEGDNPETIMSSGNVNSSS
Sequence of Sphingosine 1-phosphate receptor 3 (Q99500 whole entry): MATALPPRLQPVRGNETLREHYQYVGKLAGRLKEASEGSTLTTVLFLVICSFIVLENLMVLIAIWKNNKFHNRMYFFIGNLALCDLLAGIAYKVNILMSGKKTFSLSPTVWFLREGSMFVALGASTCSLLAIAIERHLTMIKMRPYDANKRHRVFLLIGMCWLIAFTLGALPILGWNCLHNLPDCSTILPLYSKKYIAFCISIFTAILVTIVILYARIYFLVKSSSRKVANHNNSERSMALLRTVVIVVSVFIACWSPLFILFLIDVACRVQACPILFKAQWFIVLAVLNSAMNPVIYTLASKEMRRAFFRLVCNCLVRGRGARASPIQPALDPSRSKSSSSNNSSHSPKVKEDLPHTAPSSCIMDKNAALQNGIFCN

In [1], `CCCCOc1nc2c(s1)-c1ccc([C@H]3CC[C@](N)(COP(=O)(O)O)C3)cc1CC2` came in with a maximal effect (Emax) of 58%. The Activity in the data set with Cardiac muscle cell [2] is given as 36%; in the data set on Cardiac muscle cell [3] it was 16%.
On to `CCCCOCCOc1nc2c(s1)-c1ccc([C@H]3CC[C@](N)(CO)C3)cc1CC2`, for which the Drug metabolism is 58 nM in data set [4], 18 nM in [9] and 120 nM in [10]. For the same compound, the results for the Activity in the data set on Rattus norvegicus [5], with Rattus norvegicus [6] and in the data set with Rattus norvegicus [12] were 87%, 82% and 79%, respectively. For the same compound, the concentration in [7] came to 27 nM; in data set [11], 200 nM; in data set [13], 140 nM. Also, the median effective dose (ED50) in the data set with Rattus norvegicus [8] was determined as 0.25 mg/kg. In addition, the half-life in data set [14] was 20 h. The “fold change (FC)” value in the data set listed under Mus musculus [15] stood at 5.
Take `CCCCOc1nc2c(s1)-c1ccc([C@H]3CC[C@](N)(CO)C3)cc1CC2`: the Drug metabolism in [4] is on record as 20 nM; in data set [9], 4 nM; in [10], 34 nM. Moreover, the Activity is on record as 68% in the data set with Rattus norvegicus [5], 26% with Rattus norvegicus [6], “Toxic” in the data set listed under Mus musculus [16] and 74% in the data set on Rattus norvegicus [12]. Besides, the concentration in data set [7] is under 5 nM; in data set [11] it was 35 nM; in data set [13] it was 7 nM. In addition, in the data set on Rattus norvegicus [8], the ED50 was found to be 1 mg/kg. The half-life in [14] is 5 h.
With `CCCCCCCc1nc2c(s1)-c1ccc([C@H]3CC[C@](N)(COP(=O)(O)O)C3)cc1CC2`, the maximal effect (Emax) in data set [1] was found to be 98%.
Turning to `CCCCOCCOc1nc2c(s1)-c1ccc([C@H]3CC[C@](N)(COP(=O)(O)O)C3)cc1CC2`, in data set [1], a half-maximal effect (EC50) was put at 1 nM and the Emax stood at 110%. Besides, a half-maximal effect in data set [17] (EC50) was put at 190 nM.
Turning to `CCCCSc1nc2c(s1)-c1ccc([C@H]3CC[C@](N)(CO)C3)cc1CC2`, the values for the Drug metabolism in [4], in data set [9] and in [10] were 2.3 nM, under 1 nM and 15 nM, respectively. Moreover, the Activity is recorded as 48% in the data set with Rattus norvegicus [5]; 16% in the data set with Rattus norvegicus [6]; “Toxic” in the data set listed under Mus musculus [18]; 82% with Rattus norvegicus [12]; “Toxic” in the data set filed under Mus musculus [19]. Further, the concentration in data set [7] is under 1 nM; in data set [11], 9.1 nM; in [13], 1.4 nM. For the same compound, the ED50 with Rattus norvegicus [8] amounted to 2 mg/kg. Besides, the half-life in [14] was under 5 h.
`CCCCCc1nc2c(s1)-c1ccc([C@H]3CC[C@](N)(CO)C3)cc1CC2`: the Drug metabolism in [4] came to 56 nM; in data set [9], 16 nM; in data set [10], 91 nM. The Activity is on record as 83% with Rattus norvegicus [5]; 56% in the data set with Rattus norvegicus [6]; “Non-Toxic” in the data set filed under Mus musculus [20]; “Non-Toxic” in the data set filed under Mus musculus [21]; 33% with Rattus norvegicus [12]; “Toxic” in the data set listed under Mus musculus [22]. Also, the concentration in data set [7] was determined as 25 nM; in data set [11], 100 nM; in data set [13], 55 nM. The ED50 in the data set on Rattus norvegicus [8] was 0.5 mg/kg. For the same compound, the half-life in data set [14] was 20 h.
With `CCCCNc1nc2c(s1)-c1ccc([C@H]3CC[C@](N)(COP(=O)(O)O)C3)cc1CC2`, in data set [1], a half-maximal effect (EC50) was put at 130 nM and the Emax amounted to 49%.
In turn, `CCCCCC[C@@H]1CCc2cc([C@H]3CC[C@](N)(CO)C3)ccc2C1` [BMS-986104] gave a half-life in [23] of 162 h.
`CCCCCCOc1nc2c(s1)-c1ccc([C@H]3CC[C@](N)(COP(=O)(O)O)C3)cc1CC2`: the Emax in data set [1] turned out to be 100%.
On to `CCCCCc1nc2c(s1)-c1ccc([C@H]3CC[C@](N)(COP(=O)(O)O)C3)cc1CC2`, for which the EC50 in data set [1] was 21 nM; in data set [17] it was over 3000 nM. The maximal effect (Emax) in data set [1] was found to be 79%. Also, the Activity result with Cardiac muscle cell [2] and in the data set on Cardiac muscle cell [3] was “Toxic” each time.
The compound `CCCc1nc2c(s1)-c1ccc([C@H]3CC[C@](N)(COP(=O)(O)O)C3)cc1CC2` displayed a maximal effect (Emax) in [1] of 79%.
In [1], `CCCCSc1nc2c(s1)-c1ccc([C@H]3CC[C@](N)(COP(=O)(O)O)C3)cc1CC2` showed an Emax of 58%. Moreover, the Activity entry in the data set with Cardiac muscle cell [2] and with Cardiac muscle cell [3] was “Toxic” in each case.

Source of the values: ChEMBL document CHEMBL4251543, “Identification of potent tricyclic prodrug S1P1 receptor modulators” (Medchemcomm, 2017).
